Experimental findings from ChEMBL document CHEMBL1152964, “Bicyclic cyanothiazolidines as novel dipeptidyl peptidase 4 inhibitors” (Bioorg Med Chem Lett, 2009) are described below.

Where only a bound is given, the exact number is not on record here.

The target of the first test is Dipeptidyl peptidase 4 (Homo sapiens, UniProt P27487). In words: Inhibition of human recombinant DPP4 by fluorescence assay.
Chain of Dipeptidyl peptidase 4 (P27487 whole entry): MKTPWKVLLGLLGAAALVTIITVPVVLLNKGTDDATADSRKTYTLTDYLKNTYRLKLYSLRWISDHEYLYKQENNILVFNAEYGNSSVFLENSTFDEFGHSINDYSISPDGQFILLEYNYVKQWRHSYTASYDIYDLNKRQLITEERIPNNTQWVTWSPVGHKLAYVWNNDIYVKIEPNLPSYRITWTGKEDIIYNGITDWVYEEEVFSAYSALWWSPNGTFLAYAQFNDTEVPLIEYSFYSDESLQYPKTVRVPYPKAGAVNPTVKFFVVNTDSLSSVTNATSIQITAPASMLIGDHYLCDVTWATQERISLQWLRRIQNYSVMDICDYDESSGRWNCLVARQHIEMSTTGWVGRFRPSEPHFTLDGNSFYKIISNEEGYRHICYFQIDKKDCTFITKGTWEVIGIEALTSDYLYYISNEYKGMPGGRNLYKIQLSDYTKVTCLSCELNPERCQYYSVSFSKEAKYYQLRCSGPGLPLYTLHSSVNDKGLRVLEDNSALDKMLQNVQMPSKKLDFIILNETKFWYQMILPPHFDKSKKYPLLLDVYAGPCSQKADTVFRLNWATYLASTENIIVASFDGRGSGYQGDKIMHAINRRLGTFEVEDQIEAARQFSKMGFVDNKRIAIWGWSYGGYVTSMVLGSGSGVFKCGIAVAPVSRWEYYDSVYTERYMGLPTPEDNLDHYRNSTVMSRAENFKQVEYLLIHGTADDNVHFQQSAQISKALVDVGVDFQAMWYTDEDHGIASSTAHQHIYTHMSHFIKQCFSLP
For `N#C[C@@H]1CS[C@H]2C[C@@H](NC3CCCC3)C(=O)N12`, the IC50 – broadly, the concentration needed to halve the response being measured – was over 16 µM.

With `N#C[C@@H]1CS[C@H]2CC[C@@H](N)C(=O)N12`, the 50% inhibitory concentration (IC50) was over 1.6 µM.

`N#C[C@@H]1CS[C@H]2CC[C@H](N)C(=O)N12`: the IC50 is over 1.6 µM.

Turning to `N#C[C@@H]1CS[C@H]2C[C@@H](NCCc3ccccc3)C(=O)N12`, the IC50 was over 16 µM.

For a further test, the target named is T1, Prolyl endopeptidase FAP (Homo sapiens, UniProt Q12884).
T1 sequence (Q12884 whole entry): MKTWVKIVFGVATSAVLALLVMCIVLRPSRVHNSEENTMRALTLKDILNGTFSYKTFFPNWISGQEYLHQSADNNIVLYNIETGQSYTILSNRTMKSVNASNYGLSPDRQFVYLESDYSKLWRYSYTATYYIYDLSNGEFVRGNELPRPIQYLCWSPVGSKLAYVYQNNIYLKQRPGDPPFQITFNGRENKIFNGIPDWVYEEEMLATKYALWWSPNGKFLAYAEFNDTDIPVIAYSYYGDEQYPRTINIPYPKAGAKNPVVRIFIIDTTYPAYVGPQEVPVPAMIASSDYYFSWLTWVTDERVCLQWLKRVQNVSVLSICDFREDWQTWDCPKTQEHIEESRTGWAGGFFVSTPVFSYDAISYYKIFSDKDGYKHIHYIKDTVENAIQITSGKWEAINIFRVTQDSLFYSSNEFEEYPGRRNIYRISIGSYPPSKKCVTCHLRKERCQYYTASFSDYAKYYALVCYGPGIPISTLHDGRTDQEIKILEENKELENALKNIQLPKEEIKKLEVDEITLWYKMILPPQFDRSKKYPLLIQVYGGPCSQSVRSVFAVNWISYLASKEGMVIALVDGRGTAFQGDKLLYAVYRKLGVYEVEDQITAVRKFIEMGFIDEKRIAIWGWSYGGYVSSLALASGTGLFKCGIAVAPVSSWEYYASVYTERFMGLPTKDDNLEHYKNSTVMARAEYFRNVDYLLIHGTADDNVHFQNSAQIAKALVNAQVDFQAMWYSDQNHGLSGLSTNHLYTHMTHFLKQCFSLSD
The test is described as follows: Inhibition of human recombinant FAP expressed in Sf9 cells by fluorescence assay. The method in brief:
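Recombinant human FAP, His-tagged, expressed in infected insect cells grown 48 h and purified by His-tag column. Enzyme preincubated with inhibitor (0.5 nM to 50 µM; dissolved in DMSO or 50 mM glycine pH 3.0) 10 min at 27 °C in 25 mM Tris pH 8. Ala-Pro AMC substrate was then added and AMC release read at ex 360/em 460 nm. IC50 was fitted by nonlinear regression.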
As to `CC[C@@]1(N)C[C@@H]2SC[C@@H](C#N)N2C1=O`, the IC50 was over 10 µM.

As to `CC(C)[C@@]1(N)C[C@@H]2SC[C@@H](C#N)N2C1=O`, the 50% inhibitory concentration (IC50) was over 10 µM.

`N#C[C@@H]1CS[C@H]2C[C@](N)(CCc3ccccc3)C(=O)N12`: the IC50 is over 10 µM.

Turning to `CC(C)C[C@@]1(N)C[C@@H]2SC[C@@H](C#N)N2C1=O`, the half-inhibitory concentration (IC50) is over 10 µM.

Turning to `CC[C@H](C)[C@@]1(N)C[C@@H]2SC[C@@H](C#N)N2C1=O`, the IC50 was over 10 µM.

In the case of `N#C[C@@H]1CS[C@H]2C[C@](N)(c3ccccc3)C(=O)N12`, the concentration for half-maximal inhibition (IC50) was over 10 µM.

Take `N#C[C@@H]1CS[C@H]2C[C@](N)(Cc3ccccc3)C(=O)N12`: the half-maximal inhibitory concentration (IC50) is over 10 µM.

On to `N#C[C@@H]1CS[C@H]2C[C@](N)(CC3CCCCC3)C(=O)N12`, for which the half-inhibitory concentration (IC50) was over 10 µM.

Take `N#C[C@@H]1CS[C@H]2C[C@](N)(c3ccc(F)cc3)C(=O)N12`: the IC50 was over 10 µM.

As to `N#C[C@@H]1CS[C@H]2C[C@](N)(C3CCCC3)C(=O)N12`, the IC50 is over 10 µM.

Regarding `N#C[C@@H]1CS[C@H]2C[C@](N)(C3CCCCC3)C(=O)N12`, the IC50 is over 10 µM.
